The values that follow come from ChEMBL document CHEMBL4130351, “Novel pyrazolopyrimidines: Synthesis, in vitro cytotoxic activity and mechanistic investigation” (Eur J Med Chem, 2017).

The test system of experiment [1] is MCF7. Put plainly: Cytotoxicity against human MCF7 cells assessed as reduction in cell viability after 72 hrs by MTT assay. The format is functional, cell-based. The following applies: MCF7, 72 h. An outline of the steps:
(§1)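 MCF-7 and HepG2 cells in exponential growth were trypsinized and seeded at 1000–2000 cells/well, then incubated 24 h at 37 °C. Compound exposure was 72 h at 0.1, 10, 100 and 1000 μM. Cells took up 5% MTT for 2 h, and formazan was dissolved in acidified isopropanol for 30 min at room temperature. A570 was read, viability expressed as % of control, and IC50 obtained by curve fitting.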
In general terms: Tetrazolium assays rely on reduction of a dye to a coloured formazan, in cell work by metabolically active cells.

The test system of another experiment is HepG2. Description: Cytotoxicity against human HepG2 cells assessed as reduction in cell viability after 72 hrs by MTT assay. The class given is functional, cell-based. The note with it: HepG2, 72 h. A digest of the protocol: as §1
The test system of experiment [2] is MCF7. Put plainly: Induction of apoptosis in human MCF7 cells at 1.4 uM after 24 hrs by Annexin V/propidium iodide double staining-based flow cytometry (reference value: 0.62%). The class given is functional. An outline of the steps:
(§2)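 MCF-7 exposed at 1.4 μM or HepG2 at 0.4 μM for 24 or 48 h. Cells were collected in PBS, fixed in ice-cold 70% ethanol, washed, then resuspended in PI staining solution containing 0.1 mg/mL RNase plus PE-Annexin V. Staining was 10 min in the dark at 37 °C, followed by FACSCalibur flow cytometry.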
(In general: In flow cytometry, cells or beads pass a laser one at a time.)

For experiment [3], the system named is MCF7. Put plainly: Cell cycle arrest in human MCF7 cells assessed as accumulation at S phase at 1.4 uM after 48 hrs by propidium iodide staining-based flow cytometry (reference value: 22.45%). The format is functional.
Experiment [4] relates to MCF7. Put plainly: Induction of apoptosis in human MCF7 cells assessed as early apoptotic cells at 1.4 uM after 48 hrs by Annexin V/propidium iodide double staining-based flow cytometry (reference value: 0.39 %). The format is functional. An outline of the steps: as §2
For experiment [5], the system named is MCF7. Put plainly: Induction of apoptosis in human MCF7 cells assessed as necrotic cells at 1.4 uM after 48 hrs by Annexin V/propidium iodide double staining-based flow cytometry (reference value: 0.05 %). The class given is functional. An outline of the steps:
as §2

Experiment [6] deals with MCF7. Put plainly: Induction of apoptosis in human MCF7 cells assessed as late apoptotic cells at 1.4 uM after 48 hrs by Annexin V/propidium iodide double staining-based flow cytometry (reference value: 0.18 %). The format is functional. An outline of the steps:
as §2

The test system of experiment [7] is MCF7. Description: Cell cycle arrest in human MCF7 cells assessed as accumulation at S phase at 1.4 uM after 24 hrs by propidium iodide staining-based flow cytometry (reference value: 22.45%). The class given is functional.
The subject of experiment [8] is MCF7. Description: Induction of apoptosis in human MCF7 cells assessed as viable cells at 1.4 uM after 24 hrs by Annexin V/propidium iodide double staining-based flow cytometry (reference value: 99.38 %). The class given is functional. The note with it: MCF7, 24 h, read-out: Activity. An outline of the steps: as §2
Experiment [9] concerns MCF7. Description: Induction of apoptosis in human MCF7 cells assessed as late apoptotic cells at 1.4 uM after 24 hrs by Annexin V/propidium iodide double staining-based flow cytometry (reference value: 0.18 %). The class given is functional. A digest of the protocol: as §2
Experiment [10] deals with MCF7. Put plainly: Induction of apoptosis in human MCF7 cells assessed as necrotic cells at 1.4 uM after 24 hrs by Annexin V/propidium iodide double staining-based flow cytometry (reference value: 0.05 %). The class given is functional. A digest of the protocol:
as §2

For experiment [11], the system named is MCF7. Description: Cell cycle arrest in human MCF7 cells assessed as accumulation at G0/G1 phase at 1.4 uM after 48 hrs by propidium iodide staining-based flow cytometry (reference value: 71.70%). The format is functional.
The test system of experiment [12] is MCF7. Description: Induction of apoptosis in human MCF7 cells assessed as caspase-3 activation at 1.4 uM after 10 mins by ELISA relative to control. The class given is functional. An outline of the steps:
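MCF-7 treated at 1.4 μM or HepG2 at 0.4 μM. Cells were trypsinized, rinsed in PBS, pelleted (105–106 cells) and resuspended in 1 mL PBS. Lysis was by three freeze/thaw cycles, followed by a 1500×g spin for 10 min at 2–8 °C. Active caspase-3 (cleaved at Asp175/Ser176) in the lysate was quantified by sandwich ELISA with an anti-rabbit HRP step, read at 450 nm, in pg/mL against control.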
Background: An ELISA detects its analyte on a solid surface through an enzyme-linked reagent.

In experiment [13] the test system is MCF7. Description: Induction of apoptosis in human MCF7 cells assessed as viable cells at 1.4 uM after 48 hrs by Annexin V/propidium iodide double staining-based flow cytometry (reference value: 99.38 %). The class given is functional. The note with it: MCF7, 48 h, read-out: Activity. A digest of the protocol: as §2
The test system of experiment [14] is MCF7. Description: Cell cycle arrest in human MCF7 cells assessed as accumulation at G2/M phase at 1.4 uM after 48 hrs by propidium iodide staining-based flow cytometry (reference value: 5.23%). The class given is functional.
The test system of experiment [15] is MCF7. Put plainly: Induction of apoptosis in human MCF7 cells at 1.4 uM after 48 hrs by Annexin V/propidium iodide double staining-based flow cytometry (reference value: 0.62%). The format is functional. A digest of the protocol: as §2
The test system of experiment [16] is MCF7. Description: Cell cycle arrest in human MCF7 cells assessed as accumulation at G2/M phase at 1.4 uM after 24 hrs by propidium iodide staining-based flow cytometry (reference value: 5.23%). The class given is functional.
The subject of experiment [17] is MCF7. Put plainly: Induction of apoptosis in human MCF7 cells assessed as early apoptotic cells at 1.4 uM after 24 hrs by Annexin V/propidium iodide double staining-based flow cytometry (reference value: 0.39 %). The format is functional. A digest of the protocol: as §2
Experiment [18] relates to MCF7. Put plainly: Cell cycle arrest in human MCF7 cells assessed as accumulation at G0/G1 phase at 1.4 uM after 24 hrs by propidium iodide staining-based flow cytometry (reference value: 71.70%). The class given is functional.

For orientation: IC50 means the point on the concentration scale where inhibition reaches its midpoint. With `NS(=O)(=O)c1ccc(-n2ncc3c(=O)[nH]c(-c4ccc(Br)cc4)nc32)cc1`, the figures for the IC50 in the experiment with MCF7 [1] and with HepG2 were 14.5 µM and 42.6 µM, respectively.

As to `COc1ccc(-c2nc3c(cnn3-c3ccc(S(N)(=O)=O)cc3)c(=O)[nH]2)cc1OC`, the half-inhibitory concentration (IC50) in the experiment with MCF7 [1] and in the experiment with HepG2 was greater than 100 µM throughout.

Turning to `COc1ccc(-c2nc3c(cnn3-c3ccc(S(N)(=O)=O)cc3)c(=O)[nH]2)cc1`, the Activity worked out at 7.38% in the experiment on MCF7 [2]; 16.09% in the experiment with MCF7 [3]; 6.49% in the experiment on MCF7 [4]; 1.48% with MCF7 [5]; 3.64% with MCF7 [6]; 27.92% in the experiment with MCF7 [7]. Besides, the Activity in the experiment on MCF7 [9] was 2.58%; in the experiment with MCF7 [10] it was 0.41%; in the experiment with MCF7 [11], 72.3%; in the experiment on MCF7 [14], 0%; in the experiment on MCF7 [15] it was 11.61%; in the experiment on MCF7 [16], 0%. Further, the Activity amounted to 4.39% in the experiment with MCF7 [17] and 64.7% with MCF7 [18]. Further, the viability at 1.4 µM with MCF7 [8] is 72.6%; in the experiment with MCF7 [13], 88.4%. The “fold change (FC)” value in the experiment on MCF7 [12] is listed as 32. Besides, the IC50 was 1.4 µM in the experiment with MCF7 [1] and greater than 100 µM in the experiment with HepG2.

For the compound `COc1cccc2c1C(=O)c1c(O)c3c(c(O)c1C2=O)C[C@@](O)(C(=O)CO)C[C@@H]3O[C@H]1C[C@H](N)[C@H](O)[C@H](C)O1` [DOXORUBICIN], the IC50 with MCF7 [1] was 1.02 µM; in the experiment on HepG2, 0.9 µM.

In the case of `NS(=O)(=O)c1ccc(-n2ncc3c(=O)[nH]c(-c4ccc(F)cc4)nc32)cc1`, the IC50 in the experiment on MCF7 [1] was found to be 38 µM; in the experiment on HepG2, 2.66 µM.

In the case of `NS(=O)(=O)c1ccc(-n2ncc3c(=O)[nH]c(-c4ccc(Cl)cc4)nc32)cc1`, the figures for the IC50 in the experiment with MCF7 [1] and in the experiment on HepG2 were 2.5 µM and 23.9 µM, respectively.
